Only some compounds are listed: those with a hit (about 2.4% of all), similar ones and a draw of the others.
PAD4 FP inh: inhibitors of human PAD4; hit rate 0.41% among 330,000; inhibition, % at 6.36 µM; Q9UM07; recombinant PAD4, RCA probe fluorescence polarization;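 active means percent inhibition above a cutoff equal to the mean of all tested compounds plus 3 SD, cut at about 15% in these data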;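 further: 0% = PAD4 with RCA probe and DMSO and 100% = probe without PAD4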
TCR-CD3 inh: human TCR-CD3 binding inhibition; TAMRA-labeled TCR probe fluorescence, biochemical; inhibition, % at 9.4 µM; hit rate 0.37% among 360,000; AID 651800; in the data active means inhibition above about 19%;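 further: recombinant mutant TCR 2C K166C tagged with TAMRA read by polarization; 0% = receptor in buffer alone and 100% = receptor with positive control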
TDP2 inh: blocks human TDP2 phosphodiesterase activity. O95551. recombinant TDP2, T5PNP hydrolysis, p-nitrophenol absorbance 415 nm. inhibition, % at 12.8 µM. hit rate 0.34% among 370,000. AID 720702;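 active means inhibition above the mean of all tested compounds plus 3 SD, set per campaign, cut at about 25% in these data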;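 further: 0% = DMSO with enzyme and 100% = buffer with substrate but no TDP2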
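Assay system: recombinant human TDP2 / Reagent: T5PNP substrate at 5 mM, a TopII-DNA adduct mimic / Measured by: epi absorbance from released p-nitrophenol / Evaluation: % inhibition relative to enzyme-containing and enzyme-free wells / Control set: enzyme-free and DMSO wells / Replicates: each compound tested once, singlicate / Schedule: enzyme reaction with compound for 2 h at 37 °C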
Apaf1 inhib: human Apaf-1 inhibition; O14727; reconstituted apoptosome caspase-3 activity, DEVD-Rh110 fluorescence; inhibition, % at 20 µM; hit rate 0.71% among 330,000; AID 489030; active means inhibition of at least 40% at 20 µM;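 further: plate controls were DMSO wells for no effect and DEVD-CHO caspase inhibitor wells for full effect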
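Material: reconstituted apoptosome with Apaf-1, cytochrome c, caspase-9, procaspase-3, dATP. Technique: Rh110 fluorescence intensity. Buffer or medium: pH 7.5 Hepes buffer with CHAPS, BSA, DTT. Times: 30 min plus 50 min, RT.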
SIAE primary: blocks human sialic acid acetylesterase. Q9HAT2. SIAE FP-Rh probe binding, fluorescence polarization. inhibition, % at 9.66 µM. hit rate 0.69% among 370,000. AID 1053197;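 active means inhibition above a cutoff: mean of compounds within the control limits plus 3 SD of those, cut at about 17% in these data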;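 further: 0% = plate median of compound wells and 100% = probe without SIAE protein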
Target sequence (Q9HAT2 whole entry, looked up): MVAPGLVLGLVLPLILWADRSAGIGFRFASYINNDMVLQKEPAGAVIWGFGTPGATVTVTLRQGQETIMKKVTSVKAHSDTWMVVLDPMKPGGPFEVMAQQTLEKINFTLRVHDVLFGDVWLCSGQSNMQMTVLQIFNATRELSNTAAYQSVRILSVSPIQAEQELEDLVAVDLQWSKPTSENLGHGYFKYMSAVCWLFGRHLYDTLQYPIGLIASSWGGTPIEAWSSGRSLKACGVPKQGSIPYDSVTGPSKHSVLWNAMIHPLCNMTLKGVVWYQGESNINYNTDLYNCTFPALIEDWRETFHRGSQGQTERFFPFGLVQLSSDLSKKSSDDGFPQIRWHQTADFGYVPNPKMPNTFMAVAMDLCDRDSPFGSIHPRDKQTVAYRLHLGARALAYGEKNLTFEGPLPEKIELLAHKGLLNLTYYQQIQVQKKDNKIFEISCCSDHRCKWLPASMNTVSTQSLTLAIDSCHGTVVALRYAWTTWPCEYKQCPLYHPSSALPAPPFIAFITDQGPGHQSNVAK
GSTO1 inh: GSTO1 inhibition, counter-screen for RBBP9 inhibitors; P78417; recombinant GSTO1, activity-based probe fluorescence polarization; inhibition, % at 5.96 µM; hit rate 1.1% among 300,000; AID 1974;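 active means inhibition above the campaign mean inhibition plus 3 SD, cut at about 35% in these data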;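 further: 0% = GSTO1-1 with DMSO and 100% = wells lacking GSTO1-1 enzyme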
TDP2 confirm: human TDP2 inhibition, confirmation; shares compounds with TDP2 inh; recombinant human TDP2, absorbance read-out; inhibition, % at 12.8 µM; hit rate 22% among 1,100; in the data active means inhibition above about 25%;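 further: 0% = vehicle with enzyme and 100% = no enzyme buffer only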
Numbers without * were called inactive; nt = no result given.

SMILES | PAD4 FP inh | TCR-CD3 inh | TDP2 inh | Apaf1 inhib | SIAE primary | GSTO1 inh | TDP2 confirm
CC(=O)NN1C(=O)c2ccccc2NC1c1ccc([N+](=O)[O-])o1 (stereo not given) | -1 | 3 | 0 | -33 | -12 | 17 | nt
O=C(O)C(Cc1c[nH]c2ccccc12)NS(=O)(=O)c1ccc(F)cc1 (stereo not given) | nt | 2 | 28* | nt | 8 | nt | -1
CCCn1nc2cc(C(=O)NCc3ccc(OC)cc3)ccc2c1OCC | 1 | -6 | 38* | 1 | 5 | 5 | -3
O=C(Nc1ccc(S(=O)(=O)Nc2ncccn2)cc1)c1ccccc1Br | -2 | -4 | 26* | 3 | -12 | 2 | -8
Cc1ccc(C)c(OCCC(=O)OCC(=O)Nc2ccc(C)c(S(=O)(=O)N3CCCCC3)c2)c1 | 0 | 3 | 2 | 18 | -89 | -16 | nt
CCOc1ccccc1N(CC(=O)NC1CCCC1)C(=O)CCC(=O)Nc1cc(C)on1 | 0 | -7 | -1 | 7 | -4 | 1 | nt
O=C(/C=C/c1ccco1)NC(=S)Nc1ccc(C(=O)O)cc1 | 1 | 11 | 40* | 9 | 2 | 18 | 20
CN1C(C(=O)NCc2ccccc2)CC2Cn3c(nc4cc(Cl)c(Cl)cc43)C21 (stereo not given) | -3 | 1 | 11 | 3 | 5 | 4 | nt
CCc1nnc(NC(=O)CSc2nc3cc4c(cc3cc2CC)OCCO4)s1 | -2 | -1 | -8 | -5 | 2 | 29 | nt
O=S(=O)(CC(CN1CCOCC1)N1CCOCC1)c1ccccc1 (stereo not given) | -5 | 2 | 3 | -4 | 1 | -2 | nt
C[C@H](NC(=O)[C@@H]1Cc2ccccc2CN1)C(=O)NC1CCCCC1 | -2 | 0 | -10 | -4 | 3 | 1 | nt
CSc1nnc(C)c(/C=C/Nc2ccc(C)cc2)n1 | -7 | 1 | -5 | 5 | 10 | -3 | nt
O=C(Cc1ccccc1[N+](=O)[O-])N1CCOCC1 | -3 | 0 | 11 | -12 | 4 | 5 | nt
S=C(Nc1ccc2nc(-c3ccccn3)c(-c3ccccn3)nc2c1)N1CCOCC1 | -2 | -6 | 31* | -2 | -3 | 9 | 0
CCOc1ccc(S(=O)(=O)N2CCCCC2)cc1NC(=O)c1c(CC)noc1C | -7 | 10 | 25* | 15 | -8 | 5 | -8
COc1cc(NCCCNC(C)C)c2nccc(C)c2c1 | nt | 9 | 28* | nt | 6 | nt | 28*
O=C(CSc1nnc(CNC(=O)c2ccco2)o1)Nc1ccc(OC(F)(F)F)cc1 | -2 | 3 | 1 | -9 | -6 | 9 | nt
CC1(C)CC(=O)C2=C(C1)OC(N)=C(C#N)C2c1ccccc1 (stereo not given) | 1 | 6 | 68* | -2 | 3 | 3 | 3
CN(C)c1cccc(C(=O)OCC(=O)NC2CCCC2)c1 | -4 | 3 | 26* | 11 | 7 | -2 | 6
CC1CC(=O)C2=C(C1)OC(N)=C(C#N)C2c1coc2ccccc2c1=O (stereo not given) | -3 | 1 | 26* | -1 | -4 | 9 | 9
O=C(O)c1ccccc1C(=O)OC1CC2CCC1C2 (stereo not given) | nt | 4 | -1 | nt | -3 | nt | nt
CC(=O)N(C)c1ccc(NC(=O)Cc2cccs2)cc1 | -2 | 1 | 25* | -4 | -3 | -1 | 3
c1cncc(-c2nc(NCCCN3CCOCC3)c3c4c(sc3n2)CCC4)c1 | -4 | 5 | -6 | -1 | -7 | -6 | nt
N/C(Cc1ccc(Cl)cc1Cl)=N\OC(=O)c1ccccc1F | -4 | 4 | -5 | 12 | 2 | 3 | nt
COc1ccc(N(C)C(=O)Nc2ccc3nsnc3c2)cc1 | nt | 0 | 95* | nt | -1 | nt | 7
SMILES | PAD4 FP inh | TCR-CD3 inh | TDP2 inh | Apaf1 inhib | SIAE primary | GSTO1 inh | TDP2 confirm
COc1ccc(C)cc1NC(=O)C(NCC(O)c1ccccc1)c1ccccc1 (stereo not given) | 1 | 1 | 26* | 8 | 3 | -4 | 9
CCCCCC(=O)N/N=C/c1ccc([N+](=O)[O-])o1 | -13 | -4 | -8 | 6 | -3 | 9 | nt
NC(=O)OCC(O)COc1ccc(Cl)cc1 (stereo not given) | -4 | -3 | 1 | -4 | 1 | 0 | nt
CS(=O)(=O)Nc1ccc(-c2cn3cccnc3n2)cc1 | -2 | 0 | 26* | 2 | -5 | 4 | 6
COc1cc(/C=C2\S/C(=N/S(=O)(=O)Cc3ccccc3)NC2=O)c([N+](=O)[O-])cc1OC | -9 | -8 | 19 | 9 | 0 | 7 | nt
COc1ccc(NC(=O)C2CCN(C(=O)[C@@H]3Cc4ccccc4CN3)CC2)cc1 | -1 | 1 | 28* | -3 | 4 | 2 | 2
NS(=O)(=O)c1ccc(NC(=O)/C=C/c2ccco2)cc1 | -5 | 11 | 32* | -4 | -4 | 2 | 6
c1ccc(C2=Nn3c(Cn4nnc5ccccc54)nnc3SC2)cc1 | 1 | -7 | 10 | -6 | -3 | 1 | nt
Nc1nc(SCC(=O)Nc2ccc(C(F)(F)F)cc2)[nH]c(=O)c1NC(=O)c1ccc(F)c(F)c1 | -2 | -4 | 6 | -16 | -34 | -8 | nt
NS(=O)(=O)c1ccc(NC(=O)COC(=O)c2ccc([N+](=O)[O-])s2)cc1 | -10 | -4 | 28* | 10 | 0 | 44* | 36*
CCN1C(N(C)CCc2cccs2)=N[C@@H](c2ccccc2)C(C(=O)OC)=C1C | -2 | 3 | 0 | 8 | 6 | 1 | nt
COc1cc(C2Nc3ccccc3C(=O)N2c2ccccc2)ccc1O (stereo not given) | -1 | 0 | 29* | 5 | 5 | 0 | 5
Cc1nn(C(C)C(=O)NCc2ccco2)c(=O)c2nn(-c3ccccc3)c(C)c12 (stereo not given) | 5 | -2 | 28* | -4 | -4 | 0 | 5
COc1ccc(NC(=S)N2CCC(NC(=O)c3cccc(C)c3)CC2)cc1 | -1 | 2 | 29* | 3 | 6 | 9 | 3
Nc1nc2c(s1)CCc1ccccc1-2 | -4 | 8 | 30* | 10 | 11 | 6 | -2
Cc1ccc([N+](=O)[O-])cc1S(=O)(=O)NCC1COc2ccccc2O1 (stereo not given) | -3 | -2 | 45* | 10 | 2 | 6 | -3
CCc1noc(C)c1C(=O)N1CCCC(CCC(=O)NCc2cccc(OC)c2)C1 (stereo not given) | -7 | -5 | -10 | 0 | 3 | 4 | nt
CSc1nc2ccsc2c(=O)n1-c1cccnc1 | -5 | 7 | -1 | -6 | 4 | -2 | nt
O=C1C(Cl)=C(NCc2ccco2)C(=O)c2ccccc21 | nt | -3 | 35* | nt | -4 | nt | 24
CCN1CCN(CC#CCOc2ccccc2OC)CC1 | 0 | 1 | 29* | 1 | 10 | 3 | 8
CC(=O)Oc1ccc2nc(-c3cccs3)oc(=O)c2c1 | -4 | 1 | 7 | 7 | 1 | -2 | nt

Assay outcomes (PubChem BioAssay)
